Measurements taken from ChEMBL document CHEMBL4325893, “Synthesis and antibacterial profiles of targeted triclosan derivatives” (2019).
Converted amounts (≈) assume the structure as drawn.

Tests used:
Staphylococcus aureus [1] = experiment: Antibacterial activity against Staphylococcus aureus ATCC 6538 after 18 hrs; assay type: functional; conditions: ATCC 6538, 18 h
How it was run: (§1)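 Broth microdilution in Nutrient Broth No. 2; stocks in ethanol diluted to 0.01–128 µg/ml (triclosan) or 0.25–256 µg/ml (glycosides). Overnight 37 °C NB2 cultures diluted 1 in 10^4 in saline and added to the dilutions. Incubation at 37 °C with agitation, OD read every 15 min; MIC is the lowest concentration preventing any OD rise after 18 h.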

Staphylococcus aureus [2] = experiment: Antibacterial activity against Staphylococcus aureus ATCC 6538P after 18 hrs; assay type: functional; how it was run: as §1
Staphylococcus aureus [3] = experiment: Antibacterial activity against Staphylococcus aureus ATCC 9144 after 18 hrs; assay type: functional; conditions: ATCC 9144, 18 h; how it was run: as §1
Staphylococcus aureus [4] = experiment: Antibacterial activity against Staphylococcus aureus ATCC 25923 after 18 hrs; assay type: functional; conditions: ATCC 25923, 18 h; how it was run: as §1
Staphylococcus aureus [5] = experiment: Antibacterial activity against Staphylococcus aureus ATCC 29213 after 18 hrs; assay type: functional; conditions: ATCC 29213, 18 h; how it was run: as §1
Staphylococcus aureus [6] = experiment: Antibacterial activity against Staphylococcus aureus NCTC 13758 after 18 hrs; assay type: functional; conditions: NCTC 13758, 18 h; how it was run: as §1
Staphylococcus aureus [7] = experiment: Antibacterial activity against Staphylococcus aureus OCC 104 after 18 hrs; assay type: functional; conditions: OCC 104, 18 h; how it was run: as §1
Staphylococcus aureus [8] = experiment: Antibacterial activity against Staphylococcus aureus OCC 106 after 18 hrs; assay type: functional; conditions: OCC 106, 18 h; how it was run: as §1
[9] = system: Staphylococcus epidermidis; experiment: Antibacterial activity against Staphylococcus epidermidis 155 after 18 hrs; assay type: functional; conditions: Staphylococcus epidermidis, 155, 18 h; how it was run: as §1
[10] = system: Staphylococcus epidermidis; experiment: Antibacterial activity against Staphylococcus epidermidis ATCC 12228 after 18 hrs; assay type: functional; conditions: ATCC 12228, 18 h; how it was run: as §1
[11] = system: Staphylococcus epidermidis; experiment: Antibacterial activity against Staphylococcus epidermidis ATCC 14990 after 18 hrs; assay type: functional; conditions: ATCC 14990, 18 h; how it was run: as §1
[12] = system: Staphylococcus haemolyticus; experiment: Antibacterial activity against Staphylococcus haemolyticus OCC 2223 after 18 hrs; assay type: functional; conditions: OCC 2223, 18 h
How it was run: (§2)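 Broth microdilution in Nutrient Broth No. 2. Ethanol stocks were diluted in broth to 0.01–128 µg/ml for triclosan and 0.25–256 µg/ml for glycosides. Overnight 37°C NB2 cultures were diluted 1 in 10^4 in saline and added to the wells. Plates were incubated at 37°C with OD read every 15 min after agitation. MIC was the lowest concentration giving no OD increase at 18 h.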

[13] = system: Staphylococcus saprophyticus; experiment: Antibacterial activity against Staphylococcus saprophyticus ATCC 15305 after 18 hrs; assay type: functional; conditions: ATCC 15305, 18 h; how it was run: as §2
Streptococcus agalactiae = experiment: Antibacterial activity against Streptococcus agalactiae OCC 182 after 18 hrs; assay type: functional; conditions: OCC 182, 18 h; how it was run: as §2
Streptococcus pneumoniae [14] = experiment: Antibacterial activity against Streptococcus pneumoniae 6305 after 18 hrs; assay type: functional; conditions: Streptococcus pneumoniae, 6305, 18 h; how it was run: as §2
Streptococcus pneumoniae [15] = experiment: Antibacterial activity against Streptococcus pneumoniae ATCC 49619 after 18 hrs; assay type: functional; conditions: ATCC 49619, 18 h; how it was run: as §2
Streptococcus pyogenes = experiment: Antibacterial activity against Streptococcus pyogenes ATCC 19615 after 18 hrs; assay type: functional; conditions: ATCC 19615, 18 h; how it was run: as §2
Streptococcus viridans = experiment: Antibacterial activity against Streptococcus viridans OCC 234 after 18 hrs; assay type: functional; conditions: OCC 234, 18 h; how it was run: as §2
[16] = system: Salmonella enterica subsp. enterica serovar Abony; experiment: Antibacterial activity against Salmonella enterica subspecies enterica serotype Abony NCTC 6017 after 18 hrs; assay type: functional; conditions: NCTC 6017, 18 h; how it was run: as §1
[17] = Antibacterial activity against Salmonella enterica subspecies enterica serotype Arizonae OCC 706 after 18 hrs; assay type: functional, Salmonella enterica subsp. enterica serovar Arizonae; conditions: OCC 706, 18 h; how it was run: as §1
[18] = Antibacterial activity against Salmonella enterica subspecies enterica serotype Dublin OCC 627 after 18 hrs; assay type: functional, Salmonella enterica subsp. enterica serovar Dublin; conditions: OCC 627, 18 h; how it was run: as §1
Salmonella enteritidis = experiment: Antibacterial activity against Salmonella enterica subspecies enterica serotype Enteritidis 13076 after 18 hrs; assay type: functional, Salmonella enterica subsp. enterica serovar Enteritidis; conditions: Salmonella enterica, 13076, 18 h; how it was run: as §1
[19] = Antibacterial activity against Salmonella enterica subspecies enterica serotype Indiana OCC 597 after 18 hrs; assay type: functional, Salmonella enterica subsp. enterica serovar Indiana; conditions: OCC 597, 18 h; how it was run: as §1
[20] = Antibacterial activity against Salmonella enterica subspecies enterica serotype Infantis OCC 2133 after 18 hrs; assay type: functional, Salmonella enterica subsp. enterica serovar Infantis; conditions: OCC 2133, 18 h; how it was run: as §1
[21] = Antibacterial activity against Salmonella enterica subspecies enterica serotype Nottingham NCTC 7832 after 18 hrs; assay type: functional, Salmonella enterica subsp. enterica serovar Nottingham; conditions: NCTC 7832, 18 h; how it was run: as §1
[22] = Antibacterial activity against Salmonella enterica subspecies enterica serotype Poona NCTC 4840 after 18 hrs; assay type: functional, Salmonella enterica subsp. enterica serovar Poona; conditions: NCTC 4840, 18 h; how it was run: as §1
[23] = Antibacterial activity against Salmonella enterica subspecies enterica serotype Pullorum OCC 273 after 18 hrs; assay type: functional, Salmonella enterica subsp. enterica serovar Pullorum; conditions: OCC 273, 18 h; how it was run: as §1
Salmonella typhimurium = experiment: Antibacterial activity against Salmonella enterica subspecies enterica serotype typhimurium ATCC 14028 after 18 hrs; assay type: functional, Salmonella enterica subsp. enterica serovar Typhimurium; conditions: ATCC 14028, 18 h; how it was run: as §1
[24] = Antibacterial activity against Salmonella enterica subspecies enterica serotype Virchow NCTC 5742 after 18 hrs; assay type: functional, Salmonella enterica subsp. enterica serovar Virchow; conditions: NCTC 5742, 18 h; how it was run: as §1

OC[C@H]1O[C@H](Oc2cc(Cl)ccc2Oc2ccc(Cl)cc2Cl)[C@H](O)[C@@H](O)[C@H]1O
MIC (Staphylococcus aureus [1]): 8 to 16 µg/mL (≈ 17.7 to 35.4 µM)
MIC (Staphylococcus aureus [2]): 8 to 16 µg/mL (≈ 17.7 to 35.4 µM)
MIC (Staphylococcus aureus [3]): 8 to 16 µg/mL (≈ 17.7 to 35.4 µM)
MIC (Staphylococcus aureus [4]): 8 to 16 µg/mL (≈ 17.7 to 35.4 µM)
MIC (Staphylococcus aureus [5]): 8 to 16 µg/mL (≈ 17.7 to 35.4 µM)
MIC (Staphylococcus aureus [6]): 8 to 16 µg/mL (≈ 17.7 to 35.4 µM)
MIC (Staphylococcus aureus [7]): 8 to 16 µg/mL (≈ 17.7 to 35.4 µM)
MIC (Staphylococcus aureus [8]): 8 to 16 µg/mL (≈ 17.7 to 35.4 µM)
MIC [9]: 8 to 32 µg/mL (≈ 17.7 to 70.8 µM)
MIC [10]: 8 to 32 µg/mL (≈ 17.7 to 70.8 µM)
MIC [11]: 8 to 32 µg/mL (≈ 17.7 to 70.8 µM)
MIC [12]: 16 µg/mL (≈ 35.4 µM)
MIC [13]: 64 µg/mL (≈ 142 µM)
MIC (Streptococcus agalactiae): > 256 µg/mL
MIC (Streptococcus pneumoniae [14]): 128 µg/mL (≈ 283 µM)
MIC (Streptococcus pneumoniae [15]): 128 µg/mL (≈ 283 µM)
MIC (Streptococcus pyogenes): 256 µg/mL (≈ 567 µM)
MIC (Streptococcus viridans): > 256 µg/mL
MIC [16]: 32 to 64 µg/mL (≈ 70.8 to 142 µM)
MIC [17]: 32 to 64 µg/mL (≈ 70.8 to 142 µM)
MIC [18]: 32 to 64 µg/mL (≈ 70.8 to 142 µM)
MIC (Salmonella enteritidis): 32 to 64 µg/mL (≈ 70.8 to 142 µM)
MIC [19]: 32 to 64 µg/mL (≈ 70.8 to 142 µM)
MIC [20]: 32 to 64 µg/mL (≈ 70.8 to 142 µM)
MIC [21]: 32 to 64 µg/mL (≈ 70.8 to 142 µM)
MIC [22]: 32 to 64 µg/mL (≈ 70.8 to 142 µM)
MIC [23]: 32 to 64 µg/mL (≈ 70.8 to 142 µM)
MIC (Salmonella typhimurium): 32 to 64 µg/mL (≈ 70.8 to 142 µM)
MIC [24]: 32 to 64 µg/mL (≈ 70.8 to 142 µM)
